Laboratory results: ChEMBL document CHEMBL1123589, “Phenylpiperazine-based radiopharmaceuticals for brain imaging. 3. Synthesis and evaluation of radioiodinated 1-alkyl-4-phenylpiperazines” (J Med Chem, 1987)
“And” between values parts separate entries of the source, which are not always exact repeats. Equal values may be shown once.

Columns and labels:
Conditions in all cases: in vivo
Canis familiaris [1] = assay: The biodistribution of the [131I]-labeled compound in dog (mass= 5.7 kg), 2 hr after intravenous injection was evaluated in heart (ID.kg/g); format: ADME, organism-based, Canis lupus familiaris
Summary of the method: (§1)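 One female dog (5.7 kg) premedicated im with acepromazine maleate, then anesthetized iv with sodium nembutal/saline (1:1). Given 1.0 mCi iv of ¹³¹I-labeled agent. Killed 2 h post-dose with iv nembutal. Tissues excised, weighed and counted; blood, fat and muscle masses estimated as 7.5%, 27.5% and 40% of body weight. Expressed as % ID/organ and % ID·kg/g.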

Rattus norvegicus [2] = assay: The biodistribution of the [125I]-labeled compound in rats after intravenous injection was evaluated in brain at 1.00 hrs (ID.kg/g); format: ADME, organism-based
Summary of the method: (§2)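 Male Sprague-Dawley rats (250–300 g) under ether anesthesia were given an iv injection of no-carrier-added 125I-labelled agent (10–15 μCi in 0.1 mL saline). The agent was iodinated with chloramine-T in acetate buffer and purified by C-18 HPLC. Groups of N = 3 were killed at 0.25, 1 and 4 h. Blood and tissues were weighed and γ-counted. Values are % ID·kg/g, mean (range).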

Rattus norvegicus [3] = assay: The biodistribution of the [125I]-labeled compound in rats after intravenous injection was evaluated in heart at 1.00 hrs; value ranges from 0.26-0.37 (ID.kg/g); format: ADME, organism-based
Summary of the method: (§3)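 Male Sprague-Dawley rats (250–300 g), under ether anesthesia, given 10–15 μCi of the NCA ¹²⁵I-labeled agent iv in 0.1 mL saline. Groups of N = 3 were killed at 0.25, 1 or 4 h. Blood and tissues were removed, weighed and counted in a γ-well scintillation counter. Values are mean % ID·kg/g (range).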

Canis familiaris [4] = assay: The biodistribution of the [131I]-labeled compound in dog (mass= 5.7 kg), 2 hr after intravenous injection was evaluated in liver (ID.kg/g); format: ADME, organism-based, Canis lupus familiaris; summary of the method: as §1
Canis familiaris [5] = assay: The biodistribution of the [131I]-labeled compound in dog (mass= 5.7 kg), 2 hr after intravenous injection was evaluated in blood (ID.kg/g); format: ADME, organism-based, Canis lupus familiaris; summary of the method: as §1
Canis familiaris [6] = assay: The biodistribution of the [131I]-labeled compound in dog (mass= 5.7 kg), 2 hr after intravenous injection was evaluated in kidney (ID.kg/g); format: ADME, organism-based, Canis lupus familiaris; summary of the method: as §1
Rattus norvegicus [7] = assay: The biodistribution of the [125I]-labeled compound in rats after intravenous injection was evaluated in blood at 4.00 hrs (ID.kg/g); format: ADME, organism-based; summary of the method: as §2
Canis familiaris [8] = assay: The biodistribution of the [131I]-labeled compound in dog (mass= 5.7 kg), 2 hr after intravenous injection was evaluated in cortex (ID.kg/g); format: ADME, organism-based, Canis lupus familiaris; summary of the method: as §1
Rattus norvegicus [9] = assay: The biodistribution of the [125I]-labeled compound in rats after intravenous injection was evaluated in fat at 1.00 hrs (ID.kg/g); format: ADME, organism-based, Adipose tissue; summary of the method: as §2
Rattus norvegicus [10] = assay: The biodistribution of the [125I]-labeled compound in rats after intravenous injection was evaluated in liver at 4.00 hrs; value ranges from 0.40-0.52 (ID.kg/g); format: ADME, organism-based; summary of the method: as §3
Rattus norvegicus [11] = assay: The biodistribution of the [125I]-labeled compound in rats after intravenous injection was evaluated in muscle at 0.25 hrs (ID.kg/g); format: ADME, organism-based, Muscle tissue
Summary of the method: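 Male Sprague-Dawley rats (250–300 g) under ether anesthesia given iv 0.1 mL saline containing 10–15 μCi of NCA ¹²⁵I-labeled agent (chloramine-T iodination, HPLC-purified). Groups of 3 killed at 0.25, 1 and 4 h. Blood and tissues excised, weighed and γ-counted. Values are mean (range) of % injected dose × body mass (kg) per gram of tissue.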

Rattus norvegicus [12] = assay: The biodistribution of the [125I]-labeled compound in rats after intravenous injection was evaluated in lung at 4.00 hrs; value ranges from 0.45-0.67 (ID.kg/g); format: ADME, organism-based; summary of the method: as §3
Rattus norvegicus [13] = assay: The biodistribution of the [125I]-labeled compound in rats after intravenous injection was evaluated in adrenal at 1.00 hrs; value ranges from 0.80-1.14 (ID.kg/g); format: ADME, organism-based; summary of the method: as §2
Canis familiaris [14] = assay: The biodistribution of the [131I]-labeled compound in dog (mass= 5.7 kg), 2 hr after intravenous injection was evaluated in thyroid (ID.kg/g); format: ADME, organism-based, Canis lupus familiaris, Thyroid gland; summary of the method: as §1
Canis familiaris [15] = assay: The biodistribution of the [131I]-labeled compound in dog (mass= 5.7 kg), 2 hr after intravenous injection was evaluated in lung (ID.kg/g); format: ADME, organism-based, Canis lupus familiaris; summary of the method: as §1

CCCCN1CCN(c2ccc(I)cc2)CC1
Biodistribution (Canis familiaris [1]): 0.85% | Biodistribution (Rattus norvegicus [2]): 0.28% | Biodistribution (Rattus norvegicus [3]): 0.37% | Biodistribution (Canis familiaris [4]): 6.68% and 1.88% | Biodistribution (Canis familiaris [5]): 1.072% and 0.148% | Biodistribution (Canis familiaris [6]): 0.182% | Biodistribution (Rattus norvegicus [7]): 0.01 % ID·kg/g | Biodistribution (Canis familiaris [8]): 0.171% | Biodistribution (Rattus norvegicus [9]): 0.01 % ID·kg/g | Biodistribution (Rattus norvegicus [10]): 0.52% | Biodistribution (Rattus norvegicus [11]): 0.03 % ID·kg/g | Biodistribution (Rattus norvegicus [12]): 0.67% | Biodistribution (Rattus norvegicus [13]): 1.14% | Biodistribution (Canis familiaris [14]): 0.032% and 0.342% | Biodistribution (Canis familiaris [15]): 1.287% and 0.143%
